The values that follow come from publication PMC9072645 (RSC Advances, 2019).

Common to all, as to assay type: biochemical
Assay [1] has as its target T1, human recombinant (hr) FAP (Homo sapiens, UniProt Q12884).
T1 sequence (Q12884 1-760): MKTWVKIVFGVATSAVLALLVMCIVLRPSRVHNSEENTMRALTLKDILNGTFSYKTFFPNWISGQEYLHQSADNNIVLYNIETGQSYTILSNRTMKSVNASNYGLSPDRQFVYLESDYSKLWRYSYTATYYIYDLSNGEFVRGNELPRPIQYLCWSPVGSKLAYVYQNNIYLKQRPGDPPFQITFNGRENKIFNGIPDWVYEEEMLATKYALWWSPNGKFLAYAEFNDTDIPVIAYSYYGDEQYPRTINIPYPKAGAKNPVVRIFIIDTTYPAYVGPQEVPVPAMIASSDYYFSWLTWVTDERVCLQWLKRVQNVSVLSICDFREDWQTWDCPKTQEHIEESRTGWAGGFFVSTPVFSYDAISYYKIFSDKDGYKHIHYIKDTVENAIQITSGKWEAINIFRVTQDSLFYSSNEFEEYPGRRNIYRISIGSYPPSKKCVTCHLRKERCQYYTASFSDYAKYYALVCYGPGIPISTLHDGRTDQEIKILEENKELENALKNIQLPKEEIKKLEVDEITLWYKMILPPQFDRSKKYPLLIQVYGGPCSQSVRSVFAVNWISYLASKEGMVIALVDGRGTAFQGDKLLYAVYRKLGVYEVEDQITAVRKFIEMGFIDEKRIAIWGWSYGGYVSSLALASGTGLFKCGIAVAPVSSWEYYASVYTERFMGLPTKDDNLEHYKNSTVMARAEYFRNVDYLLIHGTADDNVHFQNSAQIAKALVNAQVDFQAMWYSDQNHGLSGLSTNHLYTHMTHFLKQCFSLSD
As to the kind of experiment: Inhibition of hrFAP. In a few lines: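 Recombinant human FAP, 0.01 μg per well, in 50 mM Tris, 1 M NaCl, 1 mg mL−1 BSA, pH 7.5. Preincubated 30 min at 37 °C with test compound at 5, 10, 20, 50 and 100 nM. Then 50 μM Z-Gly-Pro-AMC was added and the fluorescence increase followed for 60 min at 37 °C (λex/λem 360/460 nm). Triplicate wells, experiment repeated twice. IC50 determined graphically; Ki calculated.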

In the next assay the target is hrDPP IV (Homo sapiens, UniProt P27487). Put plainly: Inhibition of hrDPP IV. In a few lines:
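Recombinant human DPP IV, 0.01 μg per well, in 25 mM Tris, 1 mg mL−1 BSA, pH 8.0. Enzyme preincubated 30 min at 37 °C with test compound […]. Residual activity was read with 50 μM H-Gly-Pro-AMC as fluorescence increase over 60 min at 37 °C, 360/460 nm. Triplicate wells, repeated twice. IC50 determined graphically.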

For another assay, the target named is T2, hrPREP (Homo sapiens, UniProt P48147).
T2 sequence (P48147 1-710): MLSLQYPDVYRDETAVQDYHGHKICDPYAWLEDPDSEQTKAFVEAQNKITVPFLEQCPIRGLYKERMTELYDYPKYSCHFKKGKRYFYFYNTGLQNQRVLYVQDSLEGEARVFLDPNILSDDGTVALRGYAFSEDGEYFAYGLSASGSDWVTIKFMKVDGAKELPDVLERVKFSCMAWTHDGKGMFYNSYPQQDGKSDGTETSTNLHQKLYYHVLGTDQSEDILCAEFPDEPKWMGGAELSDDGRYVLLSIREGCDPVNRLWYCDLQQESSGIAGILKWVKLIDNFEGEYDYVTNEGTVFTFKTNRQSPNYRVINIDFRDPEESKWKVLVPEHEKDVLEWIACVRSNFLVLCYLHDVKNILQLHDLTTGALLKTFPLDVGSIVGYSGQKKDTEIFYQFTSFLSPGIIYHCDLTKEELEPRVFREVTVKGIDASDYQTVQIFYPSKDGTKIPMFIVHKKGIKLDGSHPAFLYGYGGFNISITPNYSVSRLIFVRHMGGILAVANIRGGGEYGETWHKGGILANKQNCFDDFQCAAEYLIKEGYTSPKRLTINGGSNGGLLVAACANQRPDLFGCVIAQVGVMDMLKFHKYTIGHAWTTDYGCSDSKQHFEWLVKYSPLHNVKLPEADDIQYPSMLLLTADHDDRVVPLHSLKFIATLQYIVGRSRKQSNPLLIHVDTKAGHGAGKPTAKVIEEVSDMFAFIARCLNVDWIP
Put plainly: Inhibition of hrPREP.

Chain of hrDPP IV (P27487 whole entry): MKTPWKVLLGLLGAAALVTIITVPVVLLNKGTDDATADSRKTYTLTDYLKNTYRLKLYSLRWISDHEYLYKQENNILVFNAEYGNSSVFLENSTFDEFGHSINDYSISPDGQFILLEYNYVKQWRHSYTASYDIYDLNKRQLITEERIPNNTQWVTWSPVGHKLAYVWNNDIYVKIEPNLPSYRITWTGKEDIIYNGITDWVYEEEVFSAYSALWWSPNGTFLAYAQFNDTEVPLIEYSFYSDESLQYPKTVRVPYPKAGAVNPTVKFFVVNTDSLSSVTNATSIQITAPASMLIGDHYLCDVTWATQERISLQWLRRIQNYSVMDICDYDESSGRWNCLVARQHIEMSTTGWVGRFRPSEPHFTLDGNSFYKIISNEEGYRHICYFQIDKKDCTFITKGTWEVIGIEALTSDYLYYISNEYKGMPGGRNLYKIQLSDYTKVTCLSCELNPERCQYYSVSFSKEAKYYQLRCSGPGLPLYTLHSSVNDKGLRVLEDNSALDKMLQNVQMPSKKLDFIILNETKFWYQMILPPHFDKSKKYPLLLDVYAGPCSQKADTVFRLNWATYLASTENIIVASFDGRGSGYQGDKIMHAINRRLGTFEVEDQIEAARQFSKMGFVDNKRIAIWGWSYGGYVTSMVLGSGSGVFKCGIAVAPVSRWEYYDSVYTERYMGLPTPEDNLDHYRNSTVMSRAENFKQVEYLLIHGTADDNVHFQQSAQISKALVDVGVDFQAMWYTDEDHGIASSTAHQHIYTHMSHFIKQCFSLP

The IC50 is the concentration at which inhibition is half-maximal. What is called Ki is the equilibrium dissociation constant of an inhibitor or competing ligand from its target. `N#C[C@@H]1CCCN1C(=O)CNC(=O)c1ccnc2ccc(Br)cc12` [compound 5, (S)-6-bromo-N-(2-(2-cyanopyrrolidin-1-yl)-2-oxoethyl)quinoline-4-carboxamide]: the figures for the IC50 (in assay [1]; on hrDPP IV; at hrPREP) were 30 ± 5 nM, over 100000 nM and over 100000 nM, respectively. Also, the Ki in assay [1] amounted to 12 ± 1.8 nM. The “selectivity index SI FAP/DPP IV” value at hrDPP IV (FAP with respect to DPP IV) was “higher than 3300”. Moreover, the “selectivity index SI FAP/PREP” value at hrPREP (FAP with respect to PREP) is listed as “higher than 3300”.
